pIC50: −log10 of the molar value. Values after ≈ are worked out from the molar mass of the structure shown.
How the values were obtained:
Dihydrofolate reductase = biological target: T1, Dihydrofolate reductase (Bos taurus, UniProt P00376); experiment: Inhibition of bovine liver DHFR preincubated for 2 mins followed by addition of FH2 as substrate and NADPH
T1 sequence (P00376 whole entry): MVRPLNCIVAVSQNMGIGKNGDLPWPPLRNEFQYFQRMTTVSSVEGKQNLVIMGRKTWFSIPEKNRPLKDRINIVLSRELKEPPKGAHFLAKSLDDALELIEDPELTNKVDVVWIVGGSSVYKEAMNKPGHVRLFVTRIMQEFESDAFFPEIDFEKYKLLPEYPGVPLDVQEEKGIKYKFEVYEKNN

Bacillus subtilis [1] = experiment: Antimicrobial activity against Bacillus subtilis IFO 3007 at 200 ug/disc measured after 24 hrs by agar disc-diffusion method; format: functional; settings: IFO 3007, 24 h, read-out: DIZ
Staphylococcus aureus [2] = experiment: Antimicrobial activity against Staphylococcus aureus IFO 3060 measured after 24 hrs by microdilution method; format: functional
Escherichia coli [3] = experiment: microbe, parasite or virus in culture; settings: IFO 3301, 24 h
Bacillus subtilis [4] = experiment: Antimicrobial activity against Bacillus subtilis IFO 3007 measured after 24 hrs by microdilution method; format: functional
Pseudomonas aeruginosa [5] = experiment: Antimicrobial activity against Pseudomonas aeruginosa IFO 3448 at 200 ug/disc measured after 24 hrs by agar disc-diffusion method; format: functional; settings: IFO 3448, 24 h, read-out: DIZ
Candida albicans = experiment: Antimicrobial activity against Candida albicans IFO 0583 at 200 ug/disc measured after 48 hrs by agar disc-diffusion method; format: functional; settings: IFO 0583, 48 h, read-out: DIZ
Staphylococcus aureus [6] = experiment: Antimicrobial activity against Staphylococcus aureus IFO 3060 at 200 ug/disc measured after 24 hrs by agar disc-diffusion method; format: functional; settings: IFO 3060, 24 h, read-out: DIZ
Escherichia coli [7] = experiment: Antimicrobial activity against Escherichia coli IFO 3301 at 200 ug/disc measured after 24 hrs by agar disc-diffusion method; format: functional; settings: IFO 3301, 24 h, read-out: DIZ
Pseudomonas aeruginosa [8] = experiment: Antimicrobial activity against Pseudomonas aeruginosa IFO 3448 measured after 24 hrs by microdilution method; format: functional
[9] = Growth inhibition of human CNS cancer cells after 48 hrs by SRB assay; format: functional; settings: Cancer cell lines
Outline: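 Five-log dose range against NCI tumor cell lines, monitoring GI50, TGI and LC50 for each cell line; MG-MID values derived across the panel; 5-fluorouracil positive control.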

[10] = Growth inhibition of human prostate cancer cells after 48 hrs by SRB assay; format: functional; settings: Cancer cell lines
Outline: (§1)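 Follow-up NCI panel testing over a 5-log dose range for each cell line. GI50, TGI and LC50 were monitored, with 5-fluorouracil run as the positive control. Values are grouped by tumour subpanel.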

[11] = Growth inhibition of human ovarian cancer cells after 48 hrs by SRB assay; format: functional; settings: Cancer cell lines; outline: as §1
[12] = Growth inhibition of human breast cancer cells after 48 hrs by SRB assay; format: functional; settings: Cancer cell lines; outline: as §1
[13] = Growth inhibition of human melanoma cells after 48 hrs by SRB assay; format: functional; settings: Melanoma cell; outline: as §1
[14] = Growth inhibition of human renal cancer cells after 48 hrs by SRB assay; format: functional; settings: Cancer cell lines; outline: as §1
[15] = Growth inhibition of human leukemia cells after 48 hrs by SRB assay; format: functional; settings: Leukemia cell; outline: as §1
[16] = Growth inhibition of human non-small cell lung cancer cells after 48 hrs by SRB assay; format: functional; settings: Cancer cell lines; outline: as §1
[17] = Growth inhibition of human colon cancer cells after 48 hrs by SRB assay; format: functional; settings: Cancer cell lines; outline: as §1

COc1cc(CSc2nc3ccc(Cl)cc3c(=O)n2-c2ccc(Cl)cc2)cc(OC)c1OC
pIC50 (Dihydrofolate reductase): 5.70

COc1cc(CSc2nc3ccc(C)cc3c(=O)n2-c2ccc(Cl)cc2)cc(OC)c1OC
pIC50 (Dihydrofolate reductase): 6.05

COc1ccc(CSc2nc3ccc(Cl)cc3c(=O)n2-c2ccc(C)cc2)cc1
pIC50 (Dihydrofolate reductase): 5.40

COc1ccc(-n2c(SCc3cc(OC)c(OC)c(OC)c3)nc3ccc(Cl)cc3c2=O)c(OC)c1
pIC50 (Dihydrofolate reductase): 5.40

COc1ccc(CSc2nc3ccc(C)cc3c(=O)n2Cc2ccccc2)cc1
pIC50 (Dihydrofolate reductase): 8.00

COc1cc(CSc2nc3ccc(Cl)cc3c(=O)n2-c2ccc(C)cc2)cc(OC)c1OC
pIC50 (Dihydrofolate reductase): 5.52

COc1ccc(-n2c(SCc3cc(OC)c(OC)c(OC)c3)nc3cc(OC)c(OC)cc3c2=O)c(OC)c1
pIC50 (Dihydrofolate reductase): 5.52

COc1ccc(CSc2nc3ccc(Cl)cc3c(=O)n2-c2ccc(OC)cc2)cc1
pIC50 (Dihydrofolate reductase): 7.00

COc1ccc(CSc2nc3cc(OC)c(OC)cc3c(=O)n2-c2ccccc2OC)cc1
pIC50 (Dihydrofolate reductase): 6.22

COc1ccc(CSc2nc3cc(OC)c(OC)cc3c(=O)n2-c2ccc(Cl)cc2)cc1
pIC50 (Dihydrofolate reductase): 5.22 | zone of inhibition at 200 µg/disc (Bacillus subtilis [1]): 18 mm | MIC (Staphylococcus aureus [2]; IFO 3060, 24 h): 4 µg/mL (≈ 8.53 µM) | MIC (Escherichia coli [3]): 8 µg/mL (≈ 17.1 µM) | MIC (Bacillus subtilis [4]; IFO 3007, 24 h): 4 µg/mL (≈ 8.53 µM) | zone of inhibition at 200 µg/disc (Pseudomonas aeruginosa [5]): 8 mm | zone of inhibition at 200 µg/disc (Candida albicans): 8 mm | zone of inhibition at 200 µg/disc (Staphylococcus aureus [6]): 20 mm | zone of inhibition at 200 µg/disc (Escherichia coli [7]): 15 mm

COc1ccc(CSc2nc3ccc(C)cc3c(=O)n2-c2ccccc2)cc1
pIC50 (Dihydrofolate reductase): 7.00 | zone of inhibition at 200 µg/disc (Bacillus subtilis [1]): 22 mm | MIC (Staphylococcus aureus [2]; IFO 3060, 24 h): 4 µg/mL (≈ 10.3 µM) | MIC (Escherichia coli [3]): 8 µg/mL (≈ 20.6 µM) | MIC (Bacillus subtilis [4]; IFO 3007, 24 h): 2 µg/mL (≈ 5.15 µM) | zone of inhibition at 200 µg/disc (Pseudomonas aeruginosa [5]): 12 mm | zone of inhibition at 200 µg/disc (Candida albicans): 8 mm | zone of inhibition at 200 µg/disc (Staphylococcus aureus [6]): 18 mm | zone of inhibition at 200 µg/disc (Escherichia coli [7]): 16 mm

COc1ccc(CSc2nc3cc(OC)c(OC)cc3c(=O)n2-c2ccc(OC)cc2)cc1
pIC50 (Dihydrofolate reductase): 6.10

COc1cc2nc(SCc3cc(OC)c(OC)c(OC)c3)n(-c3ccc(C)cc3)c(=O)c2cc1OC
pIC50 (Dihydrofolate reductase): 5.92

COc1cc2nc(SCc3cc(OC)c(OC)c(OC)c3)n(-c3ccc(Cl)cc3)c(=O)c2cc1OC
pIC50 (Dihydrofolate reductase): 6.05 | zone of inhibition at 200 µg/disc (Bacillus subtilis [1]): 26 mm | MIC (Staphylococcus aureus [2]; IFO 3060, 24 h): 4 µg/mL (≈ 7.56 µM) | MIC (Escherichia coli [3]): 8 µg/mL (≈ 15.1 µM) | MIC (Bacillus subtilis [4]; IFO 3007, 24 h): 2 µg/mL (≈ 3.78 µM) | zone of inhibition at 200 µg/disc (Pseudomonas aeruginosa [5]): 12 mm | zone of inhibition at 200 µg/disc (Candida albicans): 8 mm | zone of inhibition at 200 µg/disc (Staphylococcus aureus [6]): 22 mm | zone of inhibition at 200 µg/disc (Escherichia coli [7]): 18 mm

COc1ccc(CSc2nc3ccc(Cl)cc3c(=O)n2-c2ccc(Cl)cc2)cc1
pIC50 (Dihydrofolate reductase): 5.52

Clc1ccccc1C(c1ccccc1)(c1ccccc1)n1ccnc1 [CLOTRIMAZOLE]
zone of inhibition at 200 µg/disc (Candida albicans): 21 mm

COc1ccc(CSc2nc3cc(OC)c(OC)cc3c(=O)n2-c2ccccc2)cc1
pIC50 (Dihydrofolate reductase): 5.40 | zone of inhibition at 200 µg/disc (Bacillus subtilis [1]): 26 mm | MIC (Staphylococcus aureus [2]; IFO 3060, 24 h): 2 µg/mL (≈ 4.6 µM) | MIC (Escherichia coli [3]): 8 µg/mL (≈ 18.4 µM) | MIC (Bacillus subtilis [4]; IFO 3007, 24 h): 2 µg/mL (≈ 4.6 µM) | zone of inhibition at 200 µg/disc (Pseudomonas aeruginosa [5]): 8 mm | zone of inhibition at 200 µg/disc (Candida albicans): 12 mm | zone of inhibition at 200 µg/disc (Staphylococcus aureus [6]): 24 mm | zone of inhibition at 200 µg/disc (Escherichia coli [7]): 14 mm

COc1ccc(CSc2nc3ccc(C)cc3c(=O)n2-c2ccc(OC)cc2OC)cc1
pIC50 (Dihydrofolate reductase): 6.15

COc1ccc(CSc2nc3ccc(C)cc3c(=O)n2-c2ccc(C)cc2)cc1
pIC50 (Dihydrofolate reductase): 6.00

COc1ccc(CSc2nc3ccc(C)cc3c(=O)n2-c2ccc(Cl)cc2)cc1
pIC50 (Dihydrofolate reductase): 7.00

COc1ccc(CSc2nc3ccc(Cl)cc3c(=O)n2Cc2ccccc2)cc1
pIC50 (Dihydrofolate reductase): 5.96

COc1ccc(CSc2nc3ccc(C)cc3c(=O)n2-c2ccccc2OC)cc1
pIC50 (Dihydrofolate reductase): 6.05

COc1cc2nc(SCc3cc(OC)c(OC)c(OC)c3)n(-c3ccccc3)c(=O)c2cc1OC
pIC50 (Dihydrofolate reductase): 6.05 | MIC (Pseudomonas aeruginosa [8]; IFO 3448, 24 h): 8 µg/mL (≈ 16.2 µM) | zone of inhibition at 200 µg/disc (Bacillus subtilis [1]): 19 mm | MIC (Staphylococcus aureus [2]; IFO 3060, 24 h): 8 µg/mL (≈ 16.2 µM) | MIC (Escherichia coli [3]): 8 µg/mL (≈ 16.2 µM) | MIC (Bacillus subtilis [4]; IFO 3007, 24 h): 8 µg/mL (≈ 16.2 µM) | zone of inhibition at 200 µg/disc (Pseudomonas aeruginosa [5]): 16 mm | zone of inhibition at 200 µg/disc (Candida albicans): 8 mm | zone of inhibition at 200 µg/disc (Staphylococcus aureus [6]): 15 mm | zone of inhibition at 200 µg/disc (Escherichia coli [7]): 18 mm

GENTAMICIN
MIC (Pseudomonas aeruginosa [8]): 1 µg/mL | MIC (Staphylococcus aureus [2]): 2 µg/mL | MIC (Bacillus subtilis [4]): 2 µg/mL

COc1ccc(CSc2nc3ccc(Cl)cc3c(=O)n2-c2ccccc2OC)cc1
pIC50 (Dihydrofolate reductase): 6.10

COc1ccc(-n2c(SCc3cc(OC)c(OC)c(OC)c3)nc3cc(OC)c(OC)cc3c2=O)cc1
pIC50 (Dihydrofolate reductase): 5.92

COc1cc(CSc2nc3ccc(C)cc3c(=O)n2-c2ccc(C)cc2)cc(OC)c1OC
pIC50 (Dihydrofolate reductase): 5.82

COc1ccc(CSc2nc3ccc(Cl)cc3c(=O)n2-c2ccc(OC)cc2OC)cc1
pIC50 (Dihydrofolate reductase): 6.00 | zone of inhibition at 200 µg/disc (Bacillus subtilis [1]): 18 mm | MIC (Staphylococcus aureus [2]; IFO 3060, 24 h): 8 µg/mL (≈ 17.1 µM) | MIC (Bacillus subtilis [4]; IFO 3007, 24 h): 4 µg/mL (≈ 8.53 µM) | zone of inhibition at 200 µg/disc (Pseudomonas aeruginosa [5]): 8 mm | zone of inhibition at 200 µg/disc (Candida albicans): 8 mm | zone of inhibition at 200 µg/disc (Staphylococcus aureus [6]): 15 mm | zone of inhibition at 200 µg/disc (Escherichia coli [7]): 8 mm

O=C(O)c1cn(C2CC2)c2cc(N3CCNCC3)c(F)cc2c1=O [CIPROFLOXACIN]
MIC (Pseudomonas aeruginosa [8]; IFO 3448, 24 h): 1 µg/mL (≈ 3.02 µM) | zone of inhibition at 200 µg/disc (Bacillus subtilis [1]): 35 mm | MIC (Staphylococcus aureus [2]; IFO 3060, 24 h): 0.5 µg/mL (≈ 1.51 µM) | MIC (Bacillus subtilis [4]; IFO 3007, 24 h): 0.5 µg/mL (≈ 1.51 µM) | zone of inhibition at 200 µg/disc (Pseudomonas aeruginosa [5]): 36 mm | zone of inhibition at 200 µg/disc (Staphylococcus aureus [6]): 32 mm | zone of inhibition at 200 µg/disc (Escherichia coli [7]): 38 mm

COc1ccc(CSc2nc3cc(OC)c(OC)cc3c(=O)n2-c2ccc(C)cc2)cc1
pIC50 (Dihydrofolate reductase): 5.70

COc1ccc(CSc2nc3ccc(C)cc3c(=O)n2-c2ccc(OC)cc2)cc1
pIC50 (Dihydrofolate reductase): 5.92

COc1ccccc1-n1c(SCc2cc(OC)c(OC)c(OC)c2)nc2ccc(C)cc2c1=O
pIC50 (Dihydrofolate reductase): 6.00

COc1ccc(CSc2nc3cc(OC)c(OC)cc3c(=O)n2Cc2ccccc2)cc1
pIC50 (Dihydrofolate reductase): 6.10

O=c1[nH]cc(F)c(=O)[nH]1 [FLUOROURACIL]
TGI [9]: > 100000 nM | GI50 [10]: 22700 nM | TGI [10]: > 100000 nM | GI50 [11]: 61400 nM | TGI [11]: > 100000 nM | GI50 [12]: 76400 nM | TGI [12]: > 100000 nM | GI50 [13]: 70600 nM | TGI [13]: > 100000 nM | GI50 [14]: 45600 nM | TGI [14]: > 100000 nM | TGI [15]: > 100000 nM | CC50 ([15]; read-out: LC50 (the source's name)): > 100000 nM | GI50 [16]: > 100000 nM | TGI [16]: > 100000 nM | GI50 [17]: 8400 nM | TGI [17]: > 100000 nM

COc1ccc(CSc2nc3ccc(Cl)cc3c(=O)n2-c2ccccc2)cc1
pIC50 (Dihydrofolate reductase): 7.70 | zone of inhibition at 200 µg/disc (Bacillus subtilis [1]): 16 mm | zone of inhibition at 200 µg/disc (Pseudomonas aeruginosa [5]): 8 mm | zone of inhibition at 200 µg/disc (Candida albicans): 8 mm | zone of inhibition at 200 µg/disc (Staphylococcus aureus [6]): 14 mm | zone of inhibition at 200 µg/disc (Escherichia coli [7]): 8 mm
